Results from ChEMBL document CHEMBL1147929, “Synthesis and in vitro photodynamic activities of water-soluble fluorinated tetrapyridylporphyrins as tumor photosensitizers” (Bioorg Med Chem Lett, 2007).
Active and inactive are the calls of the source. The calls are words filed in the database; no cut-off is given here.

Legend:
HeLa [1] = test: Phototoxicity against HeLa cells assessed as photo-induced growth inhibition after 48 hrs by MTT assay; format: functional, cell-based, Homo sapiens
Outline: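 HeLa cells pre-incubated 1 h with a range of porphyrin concentrations. Without washing, cells were irradiated 1 h with a fluorescent lamp (530–620 nm; 0.44 mW/cm², 1.6 J/cm²). They were then incubated 48 h at 37 °C, and survival fraction was read by MTT. Non-irradiated cells served as dark controls.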

HeLa [2] = test: Cytotoxicity in HeLa cells assessed as PDT-induced ROS generation after 2 hrs by flow cytometry; format: functional, cell-based; details: Homo sapiens
Outline: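 HeLa cells exposed to porphyrins at […] for 2 h, then irradiated with visible light. Intracellular ROS probed with 2,7-dichlorofluorescin (DCF). DCF fluorescence read by flow cytometry after 2 h of porphyrin treatment. Untreated cells served as baseline.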

HeLa [3] = test: Induction of apoptosis in HeLa cells assessed as accumulation at subG1 phase by FACS flow cytometry; format: functional, cell-based; details: Homo sapiens
Outline: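 HeLa cells treated with 0, 4.6, 9.2, 18.4, 27.6 or 36.8 μM porphyrin, then stained with propidium iodide. The sub-G1 population was measured from DNA content histograms by FACS flow cytometry and taken as apoptotic cells. Values are means ± S.D.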

[4] = Homo sapiens, HeLa, light or radiation study, 48 h

Structure (SMILES) | IC50 (HeLa [1]; hela) | Activity (HeLa [2]) | IC50 (HeLa [1]; [4]) | Activity (HeLa [3])
C[n+]1cc(F)c(-c2c3nc(c(-c4c(F)c[n+](C)cc4F)c4ccc([nH]4)c(-c4c(F)c[n+](C)cc4F)c4nc(c(-c5c(F)c[n+](C)cc5F)c5ccc2[nH]5)C=C4)C=C3)c(F)c1 | 870 nM | Active | – | –
C[n+]1ccc(-c2c3nc(c(-c4cc[n+](C)cc4)c4ccc([nH]4)c(-c4cc[n+](C)cc4)c4nc(c(-c5cc[n+](C)cc5)c5ccc2[nH]5)C=C4)C=C3)cc1 | – | – | 3000 nM | –
C[n+]1ccc(-c2c3nc(c(-c4cc[n+](C)cc4)c4ccc([nH]4)c(-c4cc[n+](C)cc4)c4ccc([nH]4)c(-c4cc[n+](C)cc4)c4nc2C=C4)C=C3)cc1 | – | Active | – | –
C[n+]1cccc(-c2c3nc(c(-c4ccc[n+](C)c4F)c4ccc([nH]4)c(-c4ccc[n+](C)c4F)c4nc(c(-c5ccc[n+](C)c5F)c5ccc2[nH]5)C=C4)C=C3)c1F | 1100 nM | Active | – | Dose-dependent effect
C[n+]1ccc(-c2c3nc(c(-c4cc[n+](C)cc4F)c4ccc([nH]4)c(-c4cc[n+](C)cc4F)c4nc(c(-c5cc[n+](C)cc5F)c5ccc2[nH]5)C=C4)C=C3)c(F)c1 | – | Active | 40000 nM | Dose-dependent effect
